Sampled rows, rich in hits. Any-hit rate of the full collection: about 1.7%.
core dimer inh = inhibitors of HCV core protein dimerization, primary screen, biochemical, TR-FRET, high-throughput. TR-FRET GST/Flag-core106 dimerization, 1536-well. inhibition, % at 5 µM. hit rate 0.33% among 300,000;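 active means inhibition above the mean of all tested compounds plus 3 SD, set per screening campaign, cut at about 45% in these data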
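Assay system: tagged HCV core106 pair (GST and Flag); medium: KF-containing HEPES buffer, pH 7.45, DTT, CHAPS, BSA; also added: Eu donor and XL665 acceptor anti-tag antibodies; dosing: 5 µM single dose; timing: compound-protein-antibody incubation 4 h at 22.5 °C; signal: TR-FRET 671 and 617 nm emission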
EBNA-1 inhibitor = EBNA-1 DNA-binding inhibitors, primary screen, biochemical, fluorescence polarization. inhibition, % at 14.8 µM. AID 1950, 2009. hit rate 0.34% among 300,000; in the data active means inhibition above about 28%
PP1 inh = PP1-alpha phosphatase inhibitors, primary screen, counter-screen for PP5 inhibitor project, biochemical, fluorescence, OMFP substrate, single point; Serine/threonine-protein phosphatase PP1-alpha catalytic subunit (Homo sapiens), P62136; purified PP1alpha; inhibition, % at 6.7 µM; hit rate 0.9% among 320,000; AID 2235, 2010;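 active means inhibition above the mean inhibition of all tested compounds plus 3 SD, computed separately for each screening campaign, cut at about 15% in these data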
Target sequence (P62136 whole entry, looked up): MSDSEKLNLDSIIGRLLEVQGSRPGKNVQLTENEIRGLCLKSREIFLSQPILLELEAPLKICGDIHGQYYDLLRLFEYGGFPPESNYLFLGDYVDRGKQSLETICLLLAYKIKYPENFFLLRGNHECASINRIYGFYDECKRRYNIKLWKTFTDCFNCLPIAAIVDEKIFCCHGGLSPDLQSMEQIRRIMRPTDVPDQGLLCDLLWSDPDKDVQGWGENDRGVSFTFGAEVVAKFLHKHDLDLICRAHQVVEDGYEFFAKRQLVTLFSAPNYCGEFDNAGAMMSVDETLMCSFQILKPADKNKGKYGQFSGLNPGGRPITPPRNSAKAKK
ZTA DNA inh = ZTA (EBV) inhibition in EBNA-1 counter-screen | ZTA-DNA binding, fluorescence polarization | inhibition, % at 11 µM | hit rate 0.15% among 320,000 | AID 2234; in the data active means inhibition above about 33%
Target sequence (P03206 whole entry, looked up): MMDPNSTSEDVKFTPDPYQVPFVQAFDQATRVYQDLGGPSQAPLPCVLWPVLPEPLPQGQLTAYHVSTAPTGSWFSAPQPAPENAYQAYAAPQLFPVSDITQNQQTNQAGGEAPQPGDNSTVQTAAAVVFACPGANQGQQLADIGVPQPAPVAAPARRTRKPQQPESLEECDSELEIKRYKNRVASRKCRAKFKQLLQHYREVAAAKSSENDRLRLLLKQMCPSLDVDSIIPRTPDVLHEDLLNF
PP5 inh = PP5 phosphatase inhibitors, primary screen, biochemical, fluorescence. hit rate 0.18% among 320,000. purified PP5c, OMFP substrate fluorescence. Serine/threonine-protein phosphatase 5 (Homo sapiens), P53041. inhibition, % at 6.7 µM;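 active means inhibition above the campaign's mean inhibition across all tested compounds plus 3 SD, cut at about 9.5% in these data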
PP1 inh confirm = PP1 phosphatase inhibitors, confirmation, biochemical, fluorescence, OMFP substrate, triplicate. shares compounds with PP1 inh. purified PP1alpha. inhibition, % at 6.7 µM. hit rate 52% among 1,900. AID 2358, 2010;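 active means mean PP1 inhibition above a set limit taken from the earlier primary screen, cut at about 15% in these data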
PP5 inh counter = PP5 phosphatase inhibition by PP1 hits, confirmation, counter-screen for PP1 inhibitor project, biochemical, fluorescence, triplicate; shares compounds with PP1 inh; purified PP5c, OMFP fluorescence; inhibition, % at 6.7 µM; hit rate 4% among 1,900;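 active means mean PP5 inhibition over triplicate wells above about 9.5% taken from the earlier PP1 screen, limit read from the data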
Of the large screens only hits and unclear results are named; the others gave an inactive call (follow-up assays come after a bar, where shown).

Cc1nc(-c2ccccn2)nc(SCC(=O)c2ccc(F)cc2)c1Cl	PP1 inh 27 | PP1 inh confirm 41 | PP5 inh counter inactive
CCN1/C(=C/C=C/c2sc3ccccc3[n+]2CC)Sc2ccccc21	PP1 inh 18 | PP1 inh confirm inactive | PP5 inh counter inactive
CCc1nnc(NS(=O)(=O)c2ccc(NC(=S)NC(=O)/C=C/c3ccc(C(C)C)cc3)cc2)s1	PP1 inh 26 | PP1 inh confirm 32 | PP5 inh counter inactive
Cc1ccc(-n2nnc3c(=O)n(CC(=O)c4ccccc4)cnc32)cc1	none
CCOc1ccc(/C=N/NC(=O)c2ccccc2O)cc1CN1CC2CC(C1)c1cccc(=O)n1C2 (stereo not given)	none (no result: core dimer inh, EBNA-1 inhibitor)
O=C(Nc1nc2ccccc2s1)c1cc(-c2ccco2)nc2ccccc12	none
CC(Cc1cccs1)NC(=O)Nc1ccc(Cl)c(Cl)c1 (stereo not given)	none
Cn1c(SCC(=O)OC2CCCCC2)nnc1-c1ccco1	none
COc1ccc(C(=O)Nc2ccc(Cl)c(S(=O)(=O)Nc3ccccc3OC)c2)cc1	none
O=C1N=C(N2CCCC2)S/C1=C\C=C\c1ccccc1	none
NS(=O)(=O)c1ccc(CNC(=O)c2cc(-c3cccnc3)nc3ccc(Br)cc23)cc1	none
COc1cc2c(cc1OC)-c1cc(NCc3ccccn3)nc(=O)n1CC2	PP1 inh 20.4 | PP1 inh confirm 20.8 | PP5 inh counter inactive
CC1CCN(S(=O)(=O)c2ccc(C(=O)Nc3nnc(C4CC4)o3)cc2)CC1	PP1 inh 23.1 | PP1 inh confirm 23.5 | PP5 inh counter inactive
CCOc1ccc(C(Nc2cccnc2)c2cc(Cl)c3cccnc3c2O)cc1 (stereo not given)	PP1 inh 19 | PP1 inh confirm 21 | PP5 inh counter inactive
CCc1cccc2c(C(=O)CSc3nnc(C4CC4)o3)c[nH]c12	none (no result: core dimer inh, EBNA-1 inhibitor)
CC(C)CCN1CCN(CC(c2ccccc2)c2ccccc2)CC1CCO (stereo not given)	none
CCN(CC)S(=O)(=O)c1ccc(C)c(NC(=O)COC(=O)CCC(=O)c2cccs2)c1	none (no result: core dimer inh, EBNA-1 inhibitor)
Oc1ccccc1Nc1nc(NCc2ccco2)c2ccccc2n1	none
Cc1cccc(OCc2nnc(SCC(=O)N3c4ccccc4CCc4ccccc43)o2)c1	PP1 inh 19 | PP1 inh confirm inactive | PP5 inh counter inactive
COc1ccccc1N1Cc2ccccc2C1	PP1 inh 18.0 | PP1 inh confirm 24.2 | PP5 inh counter inactive
O=C(O)c1cc(-c2ccccc2Cl)n(-c2cccc(Cl)c2)n1	PP1 inh 18 | PP1 inh confirm inactive | PP5 inh counter inactive
Cc1cc(N/N=C/c2ccc(Cl)cc2)nc(NCc2ccccc2)n1	PP1 inh 19 | PP1 inh confirm inactive | PP5 inh counter inactive
Cc1cc(/C=N/n2cnnc2)c(C)n1-c1ccc(OCc2ccc(F)cc2)cc1	PP1 inh 19 | PP1 inh confirm inactive | PP5 inh counter inactive
Cc1ccc(C(C)C)c(OCc2ccc(C(=O)N/N=C/c3cccc(O)c3O)cc2)c1	PP1 inh 23 | PP1 inh confirm 18 | PP5 inh counter inactive
Cn1c(=O)c(C(=O)Nc2ncccc2O)c(O)c2ccccc21	PP1 inh 28 | PP1 inh confirm 30 | PP5 inh counter inactive
O=C(Nc1cccc(NC(=O)c2ccc(Br)o2)n1)c1ccc(Br)o1	PP1 inh 35 | PP1 inh confirm 31 | PP5 inh counter inactive
CCC1CO/C(=C(\C(Cl)=C(Cl)Cl)[N+](=O)[O-])N1 (stereo not given)	none
CC(C)(C)c1cc(NC(=O)COc2ccc(Br)cc2)n(-c2ccccc2)n1	none
CN1CCN(C(c2ccc(Br)cc2)c2cc(Cl)c3cccnc3c2O)CC1 (stereo not given)	PP1 inh 24 | PP1 inh confirm inactive | PP5 inh counter inactive
CCCC(=O)NC(c1ccc2c(c1)OCO2)c1cc(Cl)c2cccnc2c1O (stereo not given)	PP1 inh 20 | PP1 inh confirm 24 | PP5 inh counter inactive
Cc1cc(=O)n2ccsc2n1	none
O=C(Nc1cccc(S(=O)(=O)NC2=NCCC2)c1)c1cc(-c2ccco2)nc2ccccc12	core dimer inh 76, PP1 inh 26 | PP1 inh confirm inactive | PP5 inh counter inactive
O=c1[nH]c(C2CCN(S(=O)(=O)Cc3ccccc3)CC2)nc2c1nnn2Cc1ccccc1	none
C#CCOCCOCCOCCNc1nc(N2CCN(C(=O)[C@H](Cc3cc4ccccc4[nH]3)n3cc([C@@H](N)CC(C)C)nn3)CC2)nc(N2CCN(C(=O)[C@H](Cc3cc4ccccc4[nH]3)n3cc([C@@H](N)CC(C)C)nn3)CC2)n1	PP1 inh 42.7 | PP1 inh confirm inactive | PP5 inh counter inactive
CC1=CCC(/C=N\Nc2nnc3c(n2)[nH]c2ccccc23)CC1 (stereo not given)	none
Cn1c2ccccc2c2nnc(NN)nc21	none
CCOc1ccccc1NC(=O)CSc1nnc(CNC(=O)c2c(F)cccc2Cl)o1	none
O=C(CSc1nc2c(c(=O)n1-c1ccc(Cl)cc1)SCC2)Nc1nccs1	none
N#Cc1nc(-c2ccc(OCc3ccccc3)cc2)oc1NCCCn1ccnc1	PP1 inh 21 | PP1 inh confirm inactive | PP5 inh counter inactive
O=C(NN1C(=O)/C(=C/C=C/c2ccco2)SC1=S)c1ccccc1O	core dimer inh 70, EBNA-1 inhibitor 37, PP1 inh 33, ZTA DNA inh 49 | PP1 inh confirm inactive | PP5 inh counter inactive
Cc1cccc(NC(=O)CNC(=O)COc2ccc(-c3ccc(C#N)cc3)cc2)c1C	PP1 inh 20 | PP1 inh confirm 18 | PP5 inh counter inactive
COC(=O)CCC(=O)OC1(C)C(=O)C2=CN(c3ccc(OC)cc3)C(c3ccc(OC)cc3)=CC2=C(Br)C1=O (stereo not given)	PP1 inh 20 | PP1 inh confirm 16 | PP5 inh counter 20
Cn1c(N)c(C(=O)COC(=O)/C=C/c2ccc(Cl)cc2)c(=O)n(C)c1=O	none (no result: core dimer inh, EBNA-1 inhibitor)

Screening data deposited in PubChem by The Scripps Research Institute Molecular Screening Center.
